From ChEMBL document CHEMBL1149910, “2-(6-aryl-3(Z)-hexen-1,5-diynyl)anilines as a new class of potent antitubulin agents” (J Med Chem, 2008)
The source made the active and inactive calls. No cut-off for these calls is given here.

Legend:
MDA-MB-231 [1] = assay: Cell cycle arrest in human MDA-MB-231 cells assessed as accumulation of 4N cells at 27.0 uM after 24 hrs by flow cytometry; assay type: functional
MDA-MB-231 [2] = assay: Cell cycle arrest in human MDA-MB-231 cells assessed as accumulation of >4N cells at 18.0 uM after 24 hrs by flow cytometry; assay type: functional
MDA-MB-231 [3] = assay: Effect on microtubule depolymerization in human MDA-MB-231 cells assessed as disorganized microtubule cytoskeleton at 9 uM after 2 hrs relative to control; assay type: functional, cell-based
Outline: (§1)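 MDA-MB-231/ATCC cells grown on glass coverslips (1 × 10⁴ cells) for 24 h, then exposed to 3.6, 9, 18, 27 or 36 µM at 37 °C for 2 h. Fixed in 4% paraformaldehyde, permeabilized with Triton X-100, and immunostained for α-tubulin and ninein with DAPI counterstain. Interphase microtubule networks compared with untreated cells by confocal microscopy.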

MDA-MB-231 [4] = assay: Cell cycle arrest in human MDA-MB-231 cells assessed as accumulation of 4N cells at 36.0 uM after 24 hrs by flow cytometry; assay type: functional
MDA-MB-435 = assay: Cytotoxicity against human MDA-MB-435 cells; assay type: functional
Outline: (§2)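 Tested in the NCI in vitro antitumor screening protocol across a tumor cell line panel. GI₅₀ is the concentration producing a 50% reduction in cell growth.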

HL-60 = assay: Cytotoxicity against human HL60 cells; assay type: functional; outline: as §2
MDA-MB-231 [5] = assay: Cell cycle arrest in human MDA-MB-231 cells assessed as accumulation of >4N cells at 36.0 uM after 24 hrs by flow cytometry; assay type: functional
MDA-MB-231 [6] = assay: Effect on regrowth of depolymerized microtubule in human MDA-MB-231 cells after drug withdrawal; assay type: functional, cell-based; conditions: TDE = time-dependent effect
Outline: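 MDA-MB-231/ATCC cells on coverslips were treated at 36 µM in DMEM for 2 h at 37 °C, with nocodazole 20 µM and colchicine 5 µM as controls. Drug was then washed out with PBS and cells incubated in prewarmed DMEM at 37 °C. Cells were fixed at set time points and immunostained for α-tubulin and ninein with DAPI counterstain.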

EKVX = assay: Cytotoxicity against human EKVX cells; assay type: functional; outline: as §2
LOX IMVI = assay: Cytotoxicity against human LOXIMVI cells; assay type: functional; outline: as §2
HCT-116 = assay: Cytotoxicity against human HCT116 cells; assay type: functional; outline: as §2
NCI-H322M = assay: Cytotoxicity against human NCI-H322M cells; assay type: functional; outline: as §2
BT-549 = assay: Cytotoxicity against human BT549 cells; assay type: functional; outline: as §2
MDA-MB-231 [7] = assay: Cytotoxicity against human MDA-MB-231 cells; assay type: functional; outline: as §2
OVCAR-3 = assay: Cytotoxicity against human OVCAR-3 cells; assay type: functional; outline: as §2
MDA-MB-231 [8] = assay: Cell cycle arrest in human MDA-MB-231 cells assessed as accumulation of 4N cells at 9.0 uM after 72 hrs by flow cytometry; assay type: functional
MDA-MB-231 [9] = assay: Cell cycle arrest in human MDA-MB-231 cells assessed as accumulation at sub-G1 phase at 36.0 uM after 24 hrs by flow cytometry; assay type: functional
MDA-MB-231 [10] = assay: Cell cycle arrest in human MDA-MB-231 cells assessed as accumulation of 2N cells at 18.0 uM after 72 hrs by flow cytometry; assay type: functional
M14 = assay: Cytotoxicity against human M14 cells; assay type: functional; outline: as §2
TK-10 = assay: Cytotoxicity against human TK10 cells; assay type: functional; outline: as §2
A549 = assay: Cytotoxicity against human A549/ATCC cells; assay type: functional; outline: as §2
IGROV-1 = assay: Cytotoxicity against human IGROV1 cells; assay type: functional; outline: as §2
MDA-MB-231 [11] = assay: Cell cycle arrest in human MDA-MB-231 cells assessed as accumulation at sub-G1 phase at 27.0 uM after 24 hrs by flow cytometry; assay type: functional
HCT-15 = assay: Cytotoxicity against human HCT15 cells; assay type: functional; outline: as §2
CAKI-1 = assay: Cytotoxicity against human CAKI1 cells; assay type: functional; outline: as §2
MDA-MB-231 [12] = assay: Effect on microtubule depolymerization in human MDA-MB-231 cells at 18 uM after 2 hrs; assay type: functional, cell-based; outline: as §1
MDA-MB-231 [13] = assay: Cell cycle arrest in human MDA-MB-231 cells assessed as accumulation at sub-G1 phase at 18.0 uM after 72 hrs by flow cytometry; assay type: functional
[14] = Cytotoxicity against human […] cells; assay type: functional; outline: as §2
K562 [15] = assay: Cell cycle arrest in human K562 cells assessed as accumulation at G0/G1 phase at 50 uM after 24 hrs by flow cytometry; assay type: functional
Outline: (§3)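 K-562 human leukemia cells were grown in RPMI 1640 with 10% fetal calf serum, glutamine and penicillin/streptomycin at 37 °C in 5% CO₂. Cells were exposed to compound at 50 µM for 24 h, then pelleted and PBS-washed. They were fixed in ice-cold ethanol for 30 min, treated with 1 mg/mL RNase A at 37 °C for 30 min, and stained with propidium iodide and Triton X-100 for 30 min at room temperature in the dark. Per-phase and sub-G1 percentages came from flow cytometry gating.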

K562 [16] = assay: Cell cycle arrest in human K562 cells assessed as accumulation at G2/M phase at 50 uM after 24 hrs by flow cytometry; assay type: functional; outline: as §3
SNB-19 = assay: Cytotoxicity against human SNB19 cells; assay type: functional; outline: as §2
MDA-MB-231 [17] = assay: Cell cycle arrest in human MDA-MB-231 cells assessed as accumulation of >4N cells at 9.0 uM after 24 hrs by flow cytometry; assay type: functional
Outline: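 MDA-MB-231/ATCC cells were grown in DMEM with 10% fetal bovine serum, […], 1% nonessential amino acids, penicillin and streptomycin at 37 °C in 5% CO₂. They were exposed to 3.6, 9.0, 18, 27 or 36 µM for 24 or 72 h, with colchicine as control. DNA content was then read by flow cytometry, and […] cells were scored.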

U-251 = assay: Cytotoxicity against human U251 cells; assay type: functional; outline: as §2
RPMI-8226 = assay: Cytotoxicity against human RPMI8226 cells; assay type: functional; outline: as §2
MDA-MB-231 [18] = assay: Cell cycle arrest in human MDA-MB-231 cells assessed as accumulation of 2N cells at 3.6 uM after 24 hrs by flow cytometry; assay type: functional
[19] = read-out: LC50 (the source's name)

SMILES: Nc1ccccc1C#C/C=C\C#Cc1ccccc1C(F)(F)F
- Activity (MDA-MB-231 [1]): 30.7%
- Activity (MDA-MB-231 [2]): 35.1%
- Activity (MDA-MB-231 [3]): Active
- Activity (MDA-MB-231 [4]): 33.6%
- GI50 (MDA-MB-435): 0.4 µM
- TGI (MDA-MB-435): 0.53 µM
- GI50 (HL-60): 0.358 µM
- TGI (HL-60): > 100 µM
- CC50 (HL-60; [19]): > 100 µM
- Activity (MDA-MB-231 [5]): 36.3%
- Activity (MDA-MB-231 [6]): tde
- GI50 (EKVX): 0.358 µM
- TGI (EKVX): 12.4 µM
- CC50 (EKVX; [19]): 40.4 µM
- GI50 (LOX IMVI): 0.499 µM
- TGI (LOX IMVI): 10.5 µM
- CC50 (LOX IMVI; [19]): 46.2 µM
- GI50 (HCT-116): 0.423 µM
- TGI (HCT-116): 12.5 µM
- CC50 (HCT-116; [19]): 47.4 µM
- GI50 (NCI-H322M): 12.1 µM
- TGI (NCI-H322M): 27.9 µM
- CC50 (NCI-H322M; [19]): 64.4 µM
- GI50 (BT-549): 0.699 µM
- TGI (BT-549): 17.3 µM
- CC50 (BT-549; [19]): 43.4 µM
- GI50 (MDA-MB-231 [7]): 0.398 µM
- GI50 (OVCAR-3): 0.63 µM
- TGI (OVCAR-3): 0.959 µM
- CC50 (OVCAR-3; [19]): 24.1 µM
- Activity (MDA-MB-231 [8]): 21.3%
- Activity (MDA-MB-231 [9]): 23.6%
- Activity (MDA-MB-231 [10]): 7.1%
- GI50 (M14): 0.372 µM
- TGI (M14): 13.2 µM
- CC50 (M14; [19]): 49.4 µM
- GI50 (TK-10): 8.3 µM
- TGI (TK-10): 27.9 µM
- CC50 (TK-10; [19]): 78.4 µM
- GI50 (A549): 0.745 µM
- TGI (A549): 15.2 µM
- CC50 (A549; [19]): 59.5 µM
- GI50 (IGROV-1): 0.349 µM
- TGI (IGROV-1): 31.1 µM
- CC50 (IGROV-1; [19]): > 100 µM
- Activity (MDA-MB-231 [11]): 24.7%
- GI50 (HCT-15): 1.26 µM
- TGI (HCT-15): 11.4 µM
- CC50 (HCT-15; [19]): 51.1 µM
- GI50 (CAKI-1): 0.351 µM
- TGI (CAKI-1): 13.2 µM
- CC50 (CAKI-1; [19]): 38 µM
- Activity (MDA-MB-231 [12]): Active
- Activity (MDA-MB-231 [13]): 62.5%
- GI50 [14]: 0.746 µM
- TGI [14]: > 100 µM
- CC50 [14, 19]: > 100 µM
- Activity (K562 [15]): 6.7%
- Activity (K562 [16]): 73.9%
- GI50 (SNB-19): 11.3 µM
- TGI (SNB-19): 39.9 µM
- CC50 (SNB-19; [19]): > 100 µM
- Activity (MDA-MB-231 [17]): 34%
- GI50 (U-251): 0.666 µM
- TGI (U-251): 17.5 µM
- CC50 (U-251; [19]): 45.4 µM
- GI50 (RPMI-8226): 0.738 µM
- TGI (RPMI-8226): > 100 µM
- CC50 (RPMI-8226; [19]): > 100 µM
- Activity (MDA-MB-231 [18]): 9.5%
